Assay results taken from the array DNA melting data of Ke et al. (doi:10.1101/2024.01.08.574731).

Experiments:
[1] = folding enthalpy; higher = less favourable; fluorescence melt of hairpins on a sequencing array, two-state fit; settings: sodium 0.088 M
How it was run: (§1)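 To match UV melts, fitted temperatures were raised by 9.35 °C. These fits were bootstrapped two-state models that gave melting temperature and folding enthalpy, combined by inverse variance over four replicates. The input was normalised Cy3 fluorescence of library hairpins with annealed Cy3 and quencher oligos on a sequenced MiSeq flow cell, imaged in 50 mM Na-HEPES pH 8.0, 25 mM NaCl in 2.5 °C steps up to 60 °C.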

[2] = melting temperature; fluorescence melt of hairpins on a sequencing array, two-state fit, raised by 9.35 °C to match UV melts; settings: sodium 0.088 M
How it was run: as §1

## GTTCACGAAAGTGTAAAC ((((((....)))..)))
[1]
  folding enthalpy: -12.3 kcal/mol
[2]
  Tm: 28.2 °C

## GAAATACGAAAGTACTTC (((.(((....))).)))
[1]
  folding enthalpy: -15.7 kcal/mol
[2]
  Tm: 29.5 °C

## GGCGGCGAAAGCCCTGCC ((((((....)))..)))
[1]
  folding enthalpy: -20.1 kcal/mol
[2]
  Tm: 53.6 °C

## GATCCTACGTAGGATC ((((((....))))))
[1]
  folding enthalpy: -40.6 kcal/mol
[2]
  Tm: 53.3 °C

## GCTTATCGAAAGATAGC (((.(((....))))))
[1]
  folding enthalpy: -27.5 kcal/mol
[2]
  Tm: 43.4 °C

## GCAGAGCGAAAGCCTTGC (((..((....))..)))
[1]
  folding enthalpy: -14.5 kcal/mol
[2]
  Tm: 43.5 °C

## GCAATTACGAAAGTATGC (((..(((....))))))
[1]
  folding enthalpy: -20.3 kcal/mol
[2]
  Tm: 31.1 °C

## GATCGGCGTACCGATC ((((((....))))))
[1]
  folding enthalpy: -38.2 kcal/mol
[2]
  Tm: 59.5 °C

## GGTAGGCGAAAGCCACC (((.(((....))))))
[1]
  folding enthalpy: -16 kcal/mol
[2]
  Tm: 58.2 °C

## GTTGCCCGAAAGGGGAAC (((.(((....))).)))
[1]
  folding enthalpy: -34.2 kcal/mol
[2]
  Tm: 62.1 °C

## GGTGATGGAAACATCACC (((((((....)))))))
[1]
  folding enthalpy: -39.6 kcal/mol
[2]
  Tm: 65.6 °C

## GGACTCGGAAACGAGTTC (.(((((....))))).)
[1]
  folding enthalpy: -38.3 kcal/mol
[2]
  Tm: 53.6 °C

## GATCTTGAGAAAGATC ((((((....))))))
[1]
  folding enthalpy: -32.1 kcal/mol
[2]
  Tm: 45.9 °C

## GATGCGGAAACGCATC ((((((....))))))
[1]
  folding enthalpy: -31.3 kcal/mol
[2]
  Tm: 68.2 °C

## GGAATCCGAAAGGAGTCC (((.(((....))).)))
[1]
  folding enthalpy: -42.5 kcal/mol
[2]
  Tm: 55.8 °C

## GTTAGGGGAAACCCCAAC (((.(((....))).)))
[1]
  folding enthalpy: -19 kcal/mol
[2]
  Tm: 37.4 °C

## GCGAAGCGAAAGCTTAGC ((.((((....)))).))
[1]
  folding enthalpy: -16.1 kcal/mol
[2]
  Tm: 56 °C

## GTCGCTGGAAACGGCGAC (((((.(....).)))))
[1]
  folding enthalpy: -43.8 kcal/mol
[2]
  Tm: 65.7 °C

## GCGAGGCCTCGC ((((....))))
[1]
  folding enthalpy: -46 kcal/mol
[2]
  Tm: 62.8 °C

## GCTGGCGAAAGCCCGAGC ((((((....)))..)))
[1]
  folding enthalpy: -14.3 kcal/mol
[2]
  Tm: 45.4 °C

## GCGGCTAACCGC ((((....))))
[1]
  folding enthalpy: -26.2 kcal/mol
[2]
  Tm: 56.5 °C

## GTGCTCGAAAGAGGCAC ((((((....))).)))
[1]
  folding enthalpy: -24.7 kcal/mol
[2]
  Tm: 55.2 °C

## GGGTACGGAAACACACCC ((((..(....)..))))
[1]
  folding enthalpy: -21.9 kcal/mol
[2]
  Tm: 32.6 °C

## GCCAGCGGAAACACTGGC (((((.(....).)))))
[1]
  folding enthalpy: -39.2 kcal/mol
[2]
  Tm: 52.8 °C

## GCCTATGGAAACGTAGGC (((((.(....).)))))
[1]
  folding enthalpy: -39.8 kcal/mol
[2]
  Tm: 51.1 °C

## GGACGCGAAAGCGGGTCC ((((((....)))..)))
[1]
  folding enthalpy: -14 kcal/mol
[2]
  Tm: 54.2 °C

## GCCGCTGGAAACAGTGGC (((.(((....))).)))
[1]
  folding enthalpy: -50.7 kcal/mol
[2]
  Tm: 62.9 °C

## GGTAGCGAAAGCTACACC ((((((....)))..)))
[1]
  folding enthalpy: -9.32 kcal/mol
[2]
  Tm: 50.5 °C

## GAGAAGGGAAACCTTTTC ((.((((....)))).))
[1]
  folding enthalpy: -28.4 kcal/mol
[2]
  Tm: 28.8 °C

## GGCAAAGGAAACCTTGCC (((((.(....).)))))
[1]
  folding enthalpy: -31.5 kcal/mol
[2]
  Tm: 49.3 °C

## CGGTCCGGAAACGGCCG (((.(((....))))))
[1]
  folding enthalpy: -26.7 kcal/mol
[2]
  Tm: 57.6 °C

## GATCTACTCTAGATC ((((((...))))))
[1]
  folding enthalpy: -31 kcal/mol
[2]
  Tm: 40.6 °C

## GCTTTGCGAAAGCCATGC ((.(.((....)).).))
[1]
  folding enthalpy: -11.6 kcal/mol
[2]
  Tm: 31.3 °C

## GTATGTCGAAAGACTTAC (((.(((....))).)))
[1]
  folding enthalpy: -25.1 kcal/mol
[2]
  Tm: 45.5 °C

## GATCTTTACCAAGATC ((((((....))))))
[1]
  folding enthalpy: -29.9 kcal/mol
[2]
  Tm: 42 °C

## GGTTTTGGAAACAAGACC (((.(((....))).)))
[1]
  folding enthalpy: -31.6 kcal/mol
[2]
  Tm: 42.8 °C

## GATATGAAAATATC (((((....)))))
[1]
  folding enthalpy: -15.7 kcal/mol
[2]
  Tm: 35.7 °C

## GTAACCGAAAGGTAATAC ((((((....)))..)))
[1]
  folding enthalpy: -11.9 kcal/mol
[2]
  Tm: 23.8 °C
